Reference: ChEMBL document CHEMBL4033712, “Synthesis and biological evaluation of new C-12(α/β)-(N-) sulfamoyl-phenylamino-14-deoxy-andrographolide derivatives as potent anti-cancer agents” (Bioorg Med Chem Lett, 2017)

What was measured:
Type in all cases: functional
[1] = tested on: HOP-92; assay: Anticancer activity against human HOP92 cells assessed as cell growth at 10 uM after 48 hrs by sulforhodamine B assay relative to control; details: HOP-92, 48 h, read-out: Activity
Procedure, shortened: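 Single-dose NCI-60 panel screen: compound added at 10 µM and the culture incubated 48 h. The end point was read by protein staining with sulforhodamine B. The value is percent growth of treated cells relative to untreated control cells, reported as a mean graph across the panel.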

[2] = tested on: RXF 393; assay: Growth inhibition of human RXF393 cells incubated for 48 hrs by sulforhodamine B assay; details: RXF 393, 48 h
Procedure, shortened: (§1)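 NCI 60 human tumour cell line panel, five-dose study at 0.01, 0.1, 1, 10 and 100 µM, 48 h incubation. Sulforhodamine B protein-binding dye end point. GI50 (50% decrease in net cell growth), TGI (total growth inhibition) and LC50 (net 50% loss of initial cells) read from log concentration versus % growth inhibition curves.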

[3] = tested on: ACHN; assay: Growth inhibition of human ACHN cells incubated for 48 hrs by sulforhodamine B assay
Procedure, shortened: (§2)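 NCI-60 five-dose screen at 0.01, 0.1, 1, 10 and 100 µM, 48 h incubation, sulforhodamine B end point. GI50 (50% decrease in net growth), TGI (total growth inhibition) and LC50 (net 50% loss of initial cells) taken from log concentration versus % growth inhibition curves.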

[4] = tested on: SF-268; assay: Growth inhibition of human SF268 cells incubated for 48 hrs by sulforhodamine B assay; details: SF-268, 48 h; procedure, shortened: as §1
[5] = tested on: MCF7; assay: Growth inhibition of human MCF7 cells incubated for 48 hrs by sulforhodamine B assay; details: MCF7, 48 h; procedure, shortened: as §2
[6] = tested on: SNB-75; assay: Growth inhibition of human SNB75 cells incubated for 48 hrs by sulforhodamine B assay; details: SNB-75, 48 h; procedure, shortened: as §1
[7] = tested on: HOP-62; assay: Growth inhibition of human HOP62 cells incubated for 48 hrs by sulforhodamine B assay; details: HOP-62, 48 h; procedure, shortened: as §2
[8] = tested on: OVCAR-3; assay: Growth inhibition of human OVCAR3 cells incubated for 48 hrs by sulforhodamine B assay; details: OVCAR-3, 48 h; procedure, shortened: as §2
[9] = tested on: M14; assay: Growth inhibition of human M14 cells incubated for 48 hrs by sulforhodamine B assay; details: M14, 48 h; procedure, shortened: as §2
[10] = tested on: NCI-H23; assay: Growth inhibition of human NCI-H23 cells incubated for 48 hrs by sulforhodamine B assay; details: NCI-H23, 48 h; procedure, shortened: as §2
[11] = tested on: K562; assay: Growth inhibition of human K562 cells incubated for 48 hrs by sulforhodamine B assay; details: K562, 48 h; procedure, shortened: as §2
[12] = tested on: KM12; assay: Growth inhibition of human KM12 cells incubated for 48 hrs by sulforhodamine B assay; details: KM12, 48 h; procedure, shortened: as §2
[13] = tested on: CCRF-CEM; assay: Growth inhibition of human CCRF-CEM cells incubated for 48 hrs by sulforhodamine B assay; procedure, shortened: as §2
[14] = tested on: HL-60(TB); assay: Growth inhibition of human HL-60(TB) cells incubated for 48 hrs by sulforhodamine B assay; details: HL-60, 48 h
Procedure, shortened: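 NCI-60 five-dose screen at 0.01, 0.1, 1, 10 and 100 µM for 48 h, sulforhodamine B read-out. GI50 taken from log concentration versus % growth inhibition curves as the concentration giving 50% decrease in net cell growth.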

[15] = tested on: MOLT-4; assay: Growth inhibition of human MOLT4 cells incubated for 48 hrs by sulforhodamine B assay; details: MOLT-4, 48 h; procedure, shortened: as §2
[16] = tested on: SW-620; assay: Growth inhibition of human SW620 cells incubated for 48 hrs by sulforhodamine B assay; details: SW-620, 48 h; procedure, shortened: as §1
[17] = tested on: OVCAR-5; assay: Growth inhibition of human OVCAR5 cells incubated for 48 hrs by sulforhodamine B assay; details: OVCAR-5, 48 h; procedure, shortened: as §2
[18] = tested on: UO-31; assay: Growth inhibition of human UO31 cells incubated for 48 hrs by sulforhodamine B assay; details: UO-31, 48 h; procedure, shortened: as §1
[19] = tested on: UACC-62; assay: Growth inhibition of human UACC62 cells incubated for 48 hrs by sulforhodamine B assay; details: UACC-62, 48 h; procedure, shortened: as §1
[20] = tested on: EKVX; assay: Growth inhibition of human EKVX cells incubated for 48 hrs by sulforhodamine B assay; procedure, shortened: as §2
[21] = tested on: HT-29; assay: Growth inhibition of human HT-29 cells incubated for 48 hrs by sulforhodamine B assay; details: HT-29, 48 h; procedure, shortened: as §2
[22] = tested on: 786-0; assay: Growth inhibition of human 786-0 cells incubated for 48 hrs by sulforhodamine B assay; details: 786-0, 48 h; procedure, shortened: as §2
[23] = tested on: SF-539; assay: Growth inhibition of human SF539 cells incubated for 48 hrs by sulforhodamine B assay; details: SF-539, 48 h; procedure, shortened: as §1
[24] = tested on: COLO 205; assay: Growth inhibition of human COLO205 cells incubated for 48 hrs by sulforhodamine B assay; details: COLO 205, 48 h; procedure, shortened: as §2
[25] = tested on: CAKI-1; assay: Growth inhibition of human Caki1 cells incubated for 48 hrs by sulforhodamine B assay; details: CAKI-1, 48 h; procedure, shortened: as §2
[26] = tested on: PC-3; assay: Growth inhibition of human PC3 cells incubated for 48 hrs by sulforhodamine B assay; details: PC-3, 48 h; procedure, shortened: as §2
[27] = tested on: MDA-MB-435; assay: Growth inhibition of human MDA-MB-435 cells incubated for 48 hrs by sulforhodamine B assay; details: MDA-MB-435, 48 h; procedure, shortened: as §2
[28] = tested on: SK-MEL-5; assay: Growth inhibition of human SK-MEL-5 cells incubated for 48 hrs by sulforhodamine B assay; details: SK-MEL-5, 48 h; procedure, shortened: as §1
[29] = read-out: LC50 (the source's name)

Compound: C=C1CC[C@@H]2[C@](C)(COC(C)=O)[C@H](OC(C)=O)CC[C@@]2(C)[C@H]1CC(Nc1ccc(S(=O)(=O)Nc2nccc(C)n2)cc1)C1=CCOC1=O (some centres not stated)
- growth at 10 µM [1]: 71.6%
- GI50 [2]: 2.33 µM
- TGI [2]: 4.18 µM
- CC50 [2, 29]: 7.49 µM
- GI50 [3]: 3.64 µM
- TGI [3]: 13 µM
- CC50 [3, 29]: 38.4 µM
- GI50 [4]: 6.19 µM
- TGI [4]: 20.9 µM
- CC50 [4, 29]: 54.2 µM
- GI50 [5]: 2.27 µM
- TGI [5]: 12.5 µM
- CC50 [5, 29]: > 100 µM
- GI50 [6]: 2.69 µM
- TGI [6]: 14.9 µM
- CC50 [6, 29]: 38.6 µM
- GI50 [7]: 10.3 µM
- TGI [7]: 22.5 µM
- CC50 [7, 29]: 49.3 µM
- GI50 [8]: 1.76 µM
- TGI [8]: 3.36 µM
- CC50 [8, 29]: 6.43 µM
- GI50 [9]: 2.81 µM
- TGI [9]: 10.8 µM
- CC50 [9, 29]: 72.6 µM
- GI50 [10]: 3.78 µM
- TGI [10]: 16 µM
- CC50 [10, 29]: 50.6 µM
- GI50 [11]: 2.97 µM
- TGI [11]: 21.7 µM
- CC50 [11, 29]: > 100 µM
- GI50 [12]: 4.59 µM
- TGI [12]: 16.4 µM
- CC50 [12, 29]: 44.4 µM
- GI50 [13]: 0.0073 µM
- TGI [13]: 3.09 µM
- CC50 [13, 29]: > 100 µM
- GI50 [14]: 2.1 µM
- TGI [14]: 5.63 µM
- CC50 [14, 29]: > 100 µM
- GI50 [15]: 3.22 µM
- TGI [15]: 17.9 µM
- CC50 [15, 29]: > 100 µM
- GI50 [16]: 1.6 µM
- TGI [16]: 3.68 µM
- CC50 [16, 29]: 8.48 µM
- GI50 [17]: 3.86 µM
- LC50 (concentration causing net 50% loss of initial cells) [17]: 42.2 µM
- TGI [17]: 12.8 µM
- GI50 [18]: 2.91 µM
- LC50 (concentration giving net 50% loss of initial cells) [18]: 33.3 µM
- TGI [18]: 10.6 µM
- GI50 [19]: 2.38 µM
- TGI [19]: 7.12 µM
- CC50 [19, 29]: 30.3 µM
- GI50 [20]: 13.9 µM
- TGI [20]: 27.1 µM
- CC50 [20, 29]: 52.7 µM
- GI50 [21]: 2.02 µM
- TGI [21]: 4.24 µM
- CC50 [21, 29]: 8.93 µM
- GI50 [22]: 2.27 µM
- LC50 (concentration giving net 50% loss of initial cells) [22]: 13.8 µM
- TGI [22]: 5.06 µM
- GI50 [23]: 2.07 µM
- TGI [23]: 4.73 µM
- CC50 [23, 29]: 12.4 µM
- GI50 [24]: 2.09 µM
- TGI [24]: 4.66 µM
- CC50 [24, 29]: 11.9 µM
- GI50 [25]: 3.56 µM
- TGI [25]: 12.5 µM
- CC50 [25, 29]: 35.5 µM
- GI50 [26]: 4.46 µM
- TGI [26]: 15.7 µM
- CC50 [26, 29]: 43.3 µM
- GI50 [27]: 2.92 µM
- TGI [27]: 10.4 µM
- CC50 [27, 29]: 34.2 µM
- GI50 [28]: 3.79 µM
- TGI [28]: 14 µM
- CC50 [28, 29]: 41.2 µM
